Source: ChEMBL document CHEMBL3784973, “A Parallel Synthesis Approach to the Identification of Novel Diheteroarylamide-Based Compounds Blocking HIV Replication: Potential Inhibitors of HIV-1 Pre-mRNA Alternative Splicing” (J Med Chem, 2016)
Calls of active or inactive are those of the source. No cut-off for these calls is given here.

Experiments:
[1] = system: Human immunodeficiency virus 1; test: Antiviral activity against HIV1 NL4-3 infected in GFP-positive human CEM cells expressing CD4+,CXCR4 and CCR5 at 2 uM after 3 days by flow cytometric analysis; format: functional, organism-based; settings: CCRF-CEM
Method in brief: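 Library screen of HIV-1 spread in CEM-GXR cells cocultured with 1% HIV-1NL4-3-infected (GFP+) cells. Cells were grown in RPMI-1640 with 10% FCS and penicillin-streptomycin, and selected with G418 and hygromycin B during propagation. Compound at final 2 μM in DMSO was added right after inoculation. Infection was read by flow cytometry of GFP.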

[2] = Cytotoxicity against GFP-positive human CEM cells expressing CD4+,CXCR4 and CCR5 assessed as cell viability at 16 uM after 24 hrs by Guava viacount assay; format: cell-based, CCRF-CEM; settings: read-out: Activity
Method in brief: (§1)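 Uninfected CEM-GXR cells were incubated 24 h with serial dilutions from 62.5 nM to 16 μM final. Viability was read by Guava ViaCount (dye permeability staining with forward scatter gating) as % viable cells. Three independent experiments.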

[3] = Cytotoxicity against GFP-positive human CEM cells expressing CD4+,CXCR4 and CCR5 assessed as cell viability at 8 uM after 24 hrs by Guava viacount assay; format: cell-based, CCRF-CEM; settings: read-out: Activity; method in brief: as §1
[4] = Cytotoxicity against GFP-positive human CEM cells expressing CD4+,CXCR4 and CCR5 assessed as cell viability at 4 uM after 24 hrs by Guava viacount assay; format: cell-based, CCRF-CEM; settings: read-out: Activity; method in brief: as §1
[5] = Cytotoxicity against GFP-positive human CEM cells expressing CD4+,CXCR4 and CCR5 assessed as cell viability at 1 uM after 24 hrs by Guava viacount assay; format: cell-based, CCRF-CEM; settings: read-out: Activity; method in brief: as §1
[6] = system: Human immunodeficiency virus 1; test: Antiviral activity against HIV1 3B infected in GFP-positive human CEM cells expressing CD4+,CXCR4 and CCR5 assessed as number of infected cells at 1 uM after 3 days; format: functional, CCRF-CEM
Method in brief: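 CEM-GXR cells (CD4+ T-cell line, Tat-driven LTR-GFP reporter) infected by coculture with 1% HIV-1IIIB-infected cells. Serial dilutions 62.5 nM–16 μM added at inoculation. GFP-positive (infected) cells counted 3 days post-infection. Three independent experiments.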

[7] = system: Human immunodeficiency virus 1; test: Antiviral activity against subtype A R5 tropic HIV1 97USSN54 infected in GFP-positive human CEM cells expressing CD4+,CXCR4 and CCR5 after 3 days; format: functional, organism-based; settings: Human immunodeficiency virus 1, 97USSN54, CCRF-CEM, 72 h
Method in brief: (§2)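 Infected CEM-GXR GFP-reporter cells were exposed to increasing compound concentrations. GFP-positive cells were measured by flow cytometry 3 days after infection. EC50 came from nonlinear regression of the inhibition curves. Mean of three independent determinations.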

[8] = system: Human immunodeficiency virus 1; test: Antiviral activity against subtype B X4 tropic HIV1 3B infected in GFP-positive human CEM cells expressing CD4+,CXCR4 and CCR5 after 3 days; format: functional, organism-based; settings: Human immunodeficiency virus 1, 3B, CCRF-CEM, 72 h; method in brief: as §2
[9] = Cytotoxicity against GFP-positive human CEM cells expressing CD4+,CXCR4 and CCR5 assessed as cell viability at 100 uM after 24 hrs by Guava viacount assay (reference value: 98%); format: cell-based, CCRF-CEM; settings: read-out: Activity
Method in brief: (§3)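 For viability, CEM-GXR cells were incubated 24 h with compound at 0.5–100 μM. Guava ViaCount flow assay used DNA-binding dye permeability plus forward scatter to exclude nuclei and debris. Values are % viable cells (±SEM, three independent experiments), and CC50 is the concentration killing 50% of host cells.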

[10] = system: Human immunodeficiency virus 1; test: Antiviral activity against […]-resistance HIV1 E00443 harboring reverse transcriptase D67N/K70R/Y115F/Q151M/M184V/K219Q mutant infected in GFP-positive human CEM cells expressing CD4+,CXCR4 and CCR5 after 3 days; format: functional, organism-based; settings: Human immunodeficiency virus 1, E00443, CCRF-CEM, 72 h
[11] = system: Human immunodeficiency virus 1; test: Antiviral activity against PI-resistant HIV1 isolate 2948 harboring protease G48V/L90M mutant infected in GFP-positive human CEM cells expressing CD4+,CXCR4 and CCR5 after 3 days; format: functional, organism-based; settings: Human immunodeficiency virus 1, isolate 2948, CCRF-CEM, 72 h
[12] = system: Human immunodeficiency virus 1; test: Antiviral activity against INI-resistant HIV1 isolate 11845 harboring integrase G140S/Q148H mutant infected in GFP-positive human CEM cells expressing CD4+,CXCR4 and CCR5 after 3 days; format: functional, organism-based; settings: Human immunodeficiency virus 1, isolate 11845, CCRF-CEM, 72 h
[13] = system: Human immunodeficiency virus 1; test: Antiviral activity against maraviroc-resistant HIV1 BAL R5 harboring envelop V3 A19T/L20F/T22A/E25D/126V mutant infected in GFP-positive human CEM cells expressing CD4+,CXCR4 and CCR5 after 3 days; format: functional, organism-based; settings: ccrf-cem
[14] = Cytotoxicity against GFP-positive human CEM cells expressing CD4+,CXCR4 and CCR5 assessed as cell viability at after 24 hrs by Guava viacount assay; format: cell-based, CCRF-CEM; method in brief: as §3
[15] = Therapeutic index, ratio of CC50 for GFP-positive human CEM cells expressing CD4+,CXCR4 and CCR5 to EC50 for HIV1 3B infected in GFP-positive human CEM cells expressing CD4+,CXCR4 and CCR5; format: cell-based, CCRF-CEM; settings: read-out: TI
Method in brief: (§4)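 Reporter CEM-GXR T cells (Tat-driven LTR-GFP cassette; RPMI-1640, 10% FCS, penicillin-streptomycin) were infected by coculture with 1% HIV-infected GFP-positive cells. Compound in DMSO was added after inoculation. Infected cells were counted by flow cytometry for GFP at day 3, and EC50 was taken from nonlinear regression. CC50 came from Guava ViaCount viability after 24 h at 0.5–100 μM. Index = CC50/EC50.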

[16] = Therapeutic index, ratio of CC50 for GFP-positive human CEM cells expressing CD4+,CXCR4 and CCR5 to EC50 for HIV1 97USSN54 infected in GFP-positive human CEM cells expressing CD4+,CXCR4 and CCR5; format: cell-based, CCRF-CEM; settings: read-out: TI; method in brief: as §4
[17] = Therapeutic index, ratio of CC50 for GFP-positive human CEM cells expressing CD4+,CXCR4 and CCR5 to EC50 for […] HIV1 E00443 reverse transcriptase D67N/K70R/Y115F/Q151M/M184V/K219Q mutant infected in GFP-positive human CEM cells expressing CD4+,CXCR4 and CCR5; format: cell-based; settings: ccrf-cem, read-out: TI
[18] = Therapeutic index, ratio of CC50 for GFP-positive human CEM cells expressing CD4+,CXCR4 and CCR5 to EC50 for HIV1 isolate 2948 harboring protease G48V/L90M mutant infected in GFP-positive human CEM cells expressing CD4+,CXCR4 and CCR5; format: cell-based; settings: ccrf-cem, read-out: TI
[19] = Therapeutic index, ratio of CC50 for GFP-positive human CEM cells expressing CD4+,CXCR4 and CCR5 to EC50 for INI-resistant HIV1 isolate 11845 harboring integrase G140S/Q148H mutant infected in GFP-positive human CEM cells expressing CD4+,CXCR4 and CCR5; format: cell-based; settings: ccrf-cem, read-out: TI
[20] = Therapeutic index, ratio of CC50 for GFP-positive human CEM cells expressing CD4+,CXCR4 and CCR5 to EC50 for maraviroc-resistant HIV1 BAL R5 harboring envelop V3 A19T/L20F/T22A/E25D/126V mutant infected in GFP-positive human CEM cells expressing CD4+,CXCR4 and CCR5; format: cell-based; settings: ccrf-cem, read-out: TI

COCCOc1ccncc1C(=O)Nc1nsc2ccc([N+](=O)[O-])cc12
antiviral activity call (active/inactive) [1]: Active

Cc1c2ccnc(Cl)c2cc2c3cn(C)ccc-3nc12
viability at 24 h, 16 µM [2]: 11.9% | viability at 24 h, 8 µM [3]: 19.9% | viability at 24 h, 4 µM [4]: 33.2% | viability at 24 h, 1 µM [5]: 85.5% | Activity [6]: 17.7%

COc1cc(C(=O)Nc2nsc3ccc([N+](=O)[O-])cc23)ccn1
antiviral activity call (active/inactive) [1]: Active

COCCOc1cc(=O)n(C)cc1C(=O)Nc1nsc2ccc([N+](=O)[O-])cc12
antiviral activity call (active/inactive) [1]: Active

Cn1ccc(=O)c(C(=O)Nc2nsc3ccc([N+](=O)[O-])cc23)c1
antiviral activity call (active/inactive) [1]: Active | EC50 [7]: 900 nM | EC50 [8]: 600 nM | viability at 24 h, 100 µM [9]: 68.8% | EC50 [10]: 1300 nM | EC50 [11]: 1400 nM | EC50 [12]: 1500 nM | EC50 [13]: 900 nM | viability at 24 h, 16 µM [2]: 78.7% | viability at 24 h, 8 µM [3]: 80.9% | viability at 24 h, 4 µM [4]: 81.5% | viability at 24 h, 1 µM [5]: 89.6% | CC50 at 24 h [14]: > 100000 nM | Activity [6]: 18.4% | selectivity ratio [15]: > 166 | selectivity ratio [16]: > 111 | selectivity ratio [17]: > 77 | selectivity ratio [18]: > 71 | selectivity ratio [19]: > 66 | selectivity ratio [20]: > 111

Nc1nc(=O)n([C@@H]2CS[C@H](CO)O2)cc1F [EMTRICITABINE]
EC50 [8]: 40 nM
